# Measurements as given in ChEMBL document CHEMBL2331170, “Synthesis and biological evaluation of novel pyranochalcone derivatives as a new class of microtubule stabilizing agents” (Eur J Med Chem, 2013).
# Calls of active or inactive are those of the source. The rule behind the calls is not given here.
# Assays:
# [1] = Cytotoxicity against human LO2 cells by MTT assay; assay type: cell-based; conditions: L02
# Method in brief: (§1)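 Log-phase cells were diluted to 40,000–50,000 cells/mL in medium with 10% FBS, 2 mM glutamine and antibiotics (37 °C, 5% CO₂). They were seeded in 96-well plates and treated with a range of doses. MTT was added for 4 h, the formazan was dissolved in DMSO, and absorbance was read at 590 nm.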
# [2] = test system: A-375; experiment: Cytotoxicity against human A375 cells by MTT assay; assay type: functional, cell-based; method in brief: as §1
# [3] = test system: K562; experiment: Cytotoxicity against human K562 cells by MTT assay; assay type: functional, cell-based; method in brief: as §1
# [4] = test system: HepG2; experiment: Cytotoxicity against human HepG2 cells by MTT assay; assay type: functional, cell-based; method in brief: as §1
# [5] = test system: A2780; experiment: Cytotoxicity against taxol-resistant human A2780 cells by MTT assay; assay type: functional, cell-based
# [6] = Cytotoxicity against human MCF7/ADR cells by MTT assay; assay type: functional, cell-based; conditions: NCI/ADR-RES
# [7] = test system: HCT-8; experiment: Cytotoxicity against taxol-resistant human HCT8 cells by MTT assay; assay type: functional, cell-based
# [8] = test system: DU-145; experiment: Cytotoxicity against human DU145 cells by MTT assay; assay type: functional, cell-based
# [9] = Cytotoxicity against human A2780S cells by MTT assay; assay type: functional, cell-based; conditions: A2780
# [10] = test system: PC-3; experiment: Cytotoxicity against human PC3 cells by MTT assay; assay type: functional, cell-based
# [11] = Cytotoxicity against human ES2 cells by MTT assay; assay type: functional, cell-based; conditions: ES-2
# [12] = test system: SK-OV-3; experiment: Cytotoxicity against human SKOV3 cells by MTT assay; assay type: functional, cell-based
# [13] = test system: SK-HEP1; experiment: Cytotoxicity against human SKHEP1 cells by MTT assay; assay type: functional, cell-based
# [14] = test system: MCF7; experiment: Cytotoxicity against human MCF7 cells by MTT assay; assay type: functional, cell-based
# [15] = test system: Bel-7402; experiment: Cytotoxicity against human Bel7402 cells by MTT assay; assay type: functional, cell-based
# [16] = Cytotoxicity against human SPC-A1 cells by MTT assay; assay type: functional, cell-based; conditions: SPCA1
# [17] = Cytotoxicity against human H460 cells by MTT assay; assay type: functional, cell-based; conditions: NCI-H460
# [18] = test system: NCI-H358; experiment: Cytotoxicity against human NCI-H358 cells by MTT assay; assay type: functional, cell-based
# [19] = test system: HT-29; experiment: Cytotoxicity against human HT-29 cells by MTT assay; assay type: functional, cell-based
# [20] = Cytotoxicity against mouse C26 cells by MTT assay; assay type: functional, cell-based
# [21] = test system: HCT-15; experiment: Cytotoxicity against human HCT15 cells by MTT assay; assay type: functional, cell-based
# [22] = test system: HepG2; experiment: Cell cycle arrest in human HepG2 cells assessed as accumulation at G2/M phase at 1 uM after 24 hrs by flow cytometry (reference value: 17.07 %); assay type: functional
# [23] = test system: HepG2; experiment: Cell cycle arrest in human HepG2 cells assessed as accumulation at G2/M phase at 0.2 uM after 24 hrs by flow cytometry (reference value: 17.07 %); assay type: functional
# [24] = test system: HepG2; experiment: Cell cycle arrest in human HepG2 cells assessed as accumulation at G2/M phase at after 24 hrs by flow cytometry; assay type: functional, cell-based
# [25] = test system: HepG2; experiment: Effect on microtubule network in human HepG2 cells assessed as abnormal mitotic spindles at 1 uM after 24 hrs by propidium iodide-FITC-based staining method; assay type: cell-based
# Method in brief: (§2)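 HepG2 cells were treated with 1.0 μM for 24 h. They were washed in PBS, fixed in cold 4% PFA for 10 min and blocked for 1 h in 5% goat serum/0.3% Triton/PBS. Staining used monoclonal anti-α-tubulin overnight at 4 °C, then Alexa Fluor 488 anti-mouse IgG for 30 min at room temperature, with propidium iodide for DNA. Cells were imaged by fluorescence or confocal microscopy.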
# [26] = test system: HepG2; experiment: Effect on microtubule network in human HepG2 cells assessed as multiple tubulin bundles without chromosomes aligned at the metaphase plate with more dispersion of the chromosomes at 1 uM after 24 hrs by propidium iodide-FITC-based staining method; assay type: cell-based; method in brief: as §2
# [27] = Ratio of taxol IC50 to compound IC50 for mouse C26 cells by MTT assay; assay type: functional
# [28] = test system: HepG2; experiment: Induction of microtubule polymerization in human HepG2 cells at 1 uM after 24 hrs by propidium iodide-FITC-based staining method
compound,measurement,setting,value
COc1ccc(/C=C/C(=O)c2ccc(OC)c3c2OC(C)(C)C=C3)cc1OS(=O)(=O)Cc1ccccc1,IC50,[1],> 10000 nM
same,IC50,[2],> 10000 nM
same,IC50,[3],> 10000 nM
same,IC50,[4],> 10000 nM
COc1cccc(C(=O)Oc2cc(/C=C/C(=O)c3ccc(OC)c4c3OC(C)(C)C=C4)ccc2OC)c1,IC50,[1],> 10000 nM
same,IC50,[2],800 nM
same,IC50,[3],790 nM
same,IC50,[4],870 nM
COc1ccc(/C=C/C(=O)c2ccc(OC)c3c2OC(C)(C)C=C3)cc1OCCCN(C)C,IC50,[1],8600 nM
same,IC50,[2],4100 nM
same,IC50,[3],2920 nM
same,IC50,[4],5550 nM
COc1cc2c(c(OC)c1OC)-c1ccc(OC)c(=O)cc1[C@@H](NC(C)=O)CC2 [COLCHICINE],IC50,[5],> 20000 nM
same,IC50,[6],3120 nM
same,IC50,[7],11800 nM
same,IC50,[8],300 nM
same,IC50,[9],20 nM
same,IC50,[10],40 nM
same,IC50,[11],90 nM
same,IC50,[12],120 nM
same,IC50,[13],170 nM
same,IC50,[14],290 nM
same,IC50,[15],1310 nM
same,IC50,[16],80000 nM
same,IC50,[17],27000 nM
same,IC50,[18],20 nM
same,IC50,[19],20 nM
same,IC50,[20],1720 nM
same,IC50,[21],80 nM
COc1ccc(/C=C/C(=O)c2ccc(OC)c3c2OC(C)(C)C=C3)cc1OC(=O)CCCc1ccc(N(CCCl)CCCl)cc1,IC50,[1],> 10000 nM
same,IC50,[2],9200 nM
same,IC50,[3],470 nM
same,IC50,[4],700 nM
COc1ccc(/C=C/C(=O)c2ccc(OC)c3c2OC(C)(C)C=C3)cc1OC(=O)CCl,IC50,[1],> 10000 nM
same,IC50,[2],450 nM
same,IC50,[3],400 nM
same,IC50,[4],120 nM
COc1ccc(/C=C/C(=O)c2ccc(OC)c3c2OC(C)(C)C=C3)cc1OCCN1CCCC1,IC50,[1],9500 nM
same,IC50,[2],3810 nM
same,IC50,[3],3050 nM
same,IC50,[4],> 10000 nM
COc1ccc(/C=C/C(=O)c2ccc(OC)c3c2OC(C)(C)C=C3)cc1OC(=O)Cc1ccc(Cl)c(Cl)c1,IC50,[1],> 10000 nM
same,IC50,[2],700 nM
same,IC50,[3],430 nM
same,IC50,[4],600 nM
COc1ccc(/C=C/C(=O)c2ccc(OC)c3c2OC(C)(C)C=C3)cc1OS(=O)(=O)c1ccc(C)cc1,IC50,[1],> 10000 nM
same,IC50,[2],2400 nM
same,IC50,[3],7850 nM
same,IC50,[4],3600 nM
COc1ccc(/C=C/C(=O)c2ccc(OC)c3c2OC(C)(C)C=C3)cc1OC(=O)Cc1cccc(C(F)(F)F)c1,IC50,[1],> 10000 nM
same,IC50,[2],480 nM
same,IC50,[3],290 nM
same,IC50,[4],570 nM
COc1ccc(/C=C/C(=O)c2ccc(OC)c3c2OC(C)(C)C=C3)cc1OCCN1CCOCC1,IC50,[1],> 10000 nM
same,IC50,[2],8200 nM
same,IC50,[3],8350 nM
same,IC50,[4],> 10000 nM
COc1ccc(/C=C/C(=O)c2ccc(OC)c3c2OC(C)(C)C=C3)cc1 [MILLEPACHINE],IC50,[1],> 20000 nM
same,IC50,[2],3580 nM
COc1ccc(/C=C/C(=O)c2ccc(OC)c3c2OC(C)(C)C=C3)cc1O,IC50,[1],> 10000 nM
same,IC50,[2],800 nM
same,IC50,[3],630 nM
same,IC50,[4],450 nM
CCCCC(=O)Oc1cc(/C=C/C(=O)c2ccc(OC)c3c2OC(C)(C)C=C3)ccc1OC,Activity,[22],69.18%
same,Activity,[23],53.47%
same,Activity,[24],Dose-dependent effect
same,Activity,[25],Active
same,Activity,[26],Active
same,Ratio IC50,[27],3
same,IC50,[5],5920 nM
same,IC50,[6],170 nM
same,IC50,[7],2300 nM
same,IC50,[8],210 nM
same,IC50,[9],330 nM
same,IC50,[10],120 nM
same,IC50,[11],100 nM
same,IC50,[12],270 nM
same,IC50,[13],600 nM
same,IC50,[14],250 nM
same,IC50,[15],> 2000 nM
same,IC50,[16],18100 nM
same,IC50,[17],5450 nM
same,IC50,[18],90 nM
same,IC50,[19],190 nM
same,IC50,[20],300 nM
same,IC50,[21],100 nM
same,IC50,[1],> 10000 nM
same,IC50,[2],220 nM
same,IC50,[3],240 nM
same,IC50,[4],100 nM
same,Activity,[28],Active
COc1ccc(/C=C/C(=O)Oc2cc(/C=C/C(=O)c3ccc(OC)c4c3OC(C)(C)C=C4)ccc2OC)cc1,IC50,[1],18000 nM
same,IC50,[2],2630 nM
same,IC50,[3],380 nM
same,IC50,[4],430 nM
COc1ccc(/C=C/C(=O)c2ccc(OC)c3c2OC(C)(C)C=C3)cc1OCC=C(C)C,IC50,[1],> 10000 nM
same,IC50,[2],> 10000 nM
same,IC50,[3],> 10000 nM
same,IC50,[4],> 10000 nM
COc1ccc(/C=C/C(=O)c2ccc(OC)c3c2OC(C)(C)C=C3)cc1OS(C)(=O)=O,IC50,[1],> 10000 nM
same,IC50,[2],> 10000 nM
same,IC50,[3],9240 nM
same,IC50,[4],9180 nM
C=CCOc1cc(/C=C/C(=O)c2ccc(OC)c3c2OC(C)(C)C=C3)ccc1OC,IC50,[1],> 20000 nM
same,IC50,[2],> 10000 nM
same,IC50,[3],> 10000 nM
same,IC50,[4],> 10000 nM
COc1ccc(/C=C/C(=O)c2ccc(OC)c3c2OC(C)(C)C=C3)cc1OC(=O)C(C)C,IC50,[1],> 10000 nM
same,IC50,[2],310 nM
same,IC50,[3],570 nM
same,IC50,[4],250 nM
COc1ccc(/C=C/C(=O)c2ccc(OC)c3c2OC(C)(C)C=C3)cc1OCCN1CCCCC1,IC50,[1],9150 nM
same,IC50,[2],3000 nM
same,IC50,[3],2080 nM
same,IC50,[4],4400 nM
COc1ccc(/C=C/C(=O)c2ccc(OC)c3c2OC(C)(C)C=C3)cc1OC(=O)C1CC1,IC50,[1],> 10000 nM
same,IC50,[2],380 nM
same,IC50,[3],410 nM
same,IC50,[4],220 nM
COc1ccc(/C=C/C(=O)c2ccc(OC)c3c2OC(C)(C)C=C3)cc1OC(=O)c1ccco1,IC50,[1],> 10000 nM
same,IC50,[2],680 nM
same,IC50,[3],450 nM
same,IC50,[4],370 nM
COc1ccc(/C=C/C(=O)c2ccc(OC)c3c2OC(C)(C)C=C3)cc1OCCO,IC50,[1],> 10000 nM
same,IC50,[2],9600 nM
same,IC50,[3],> 10000 nM
same,IC50,[4],> 10000 nM
C#CCOc1cc(/C=C/C(=O)c2ccc(OC)c3c2OC(C)(C)C=C3)ccc1OC,IC50,[1],> 10000 nM
same,IC50,[2],> 10000 nM
same,IC50,[3],> 10000 nM
same,IC50,[4],> 10000 nM
COc1ccc(/C=C/C(=O)c2ccc(OC)c3c2OC(C)(C)C=C3)cc1OC(=O)c1ccc(Br)cc1,IC50,[1],8400 nM
same,IC50,[2],420 nM
same,IC50,[3],1110 nM
same,IC50,[4],680 nM
C=CC(=O)Oc1cc(/C=C/C(=O)c2ccc(OC)c3c2OC(C)(C)C=C3)ccc1OC,IC50,[1],> 10000 nM
same,IC50,[2],390 nM
same,IC50,[3],300 nM
same,IC50,[4],160 nM
